Results: ChEMBL document CHEMBL5058577, “EUbOPEN Chemogenomics Library 2 (Multiplex)” (2022)

Tested on: HEK-293T
Experiment: Multiplex assay against HEK293T
Format: toxicity, cell-based
Conditions: human
Procedure, shortened: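 Values for tubulin, mitochondrial-mass and membrane-permeability phenotypes are per cents of cells with healthy nuclei. These cells were identified by CellPathfinder machine-learning gating of live cells that had been stained at seeding with Hoechst33342, BioTracker Green Microtubule Cytoskeleton Dye, MitoTracker Red and Annexin V Alexa Fluor 680 and imaged on a CQ1 microscope at 37°C and 5% CO2 after compound addition. The gating first set Hoechst high-intensity objects apart from normal cells, then split normal cells into healthy, pyknosed or fragmented nuclei, and pyknosed cells into mitotic or apoptotic.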

[1] = 12 h, 1 µM, compound concentration 1 uM, replicate 1
[2] = 12 h, 1 µM, compound concentration 1 uM, replicate 2
[3] = 12 h, 10 µM, compound concentration 10 uM, replicate 1
[4] = 12 h, 10 µM, compound concentration 10 uM, replicate 2
[5] = 24 h, 1 µM, compound concentration 1 uM, replicate 1
[6] = 24 h, 1 µM, compound concentration 1 uM, replicate 2
[7] = 24 h, 10 µM, compound concentration 10 uM, replicate 1
[8] = 24 h, 10 µM, compound concentration 10 uM, replicate 2
[9] = 48 h, 1 µM, compound concentration 1 uM, replicate 1
[10] = 48 h, 1 µM, compound concentration 1 uM, replicate 2
[11] = 48 h, 10 µM, compound concentration 10 uM, replicate 1
[12] = 48 h, 10 µM, compound concentration 10 uM, replicate 2

CN(C)C/C=C/C(=O)Nc1ccc(C(=O)N2CCCC(Nc3ncc(Cl)c(-c4c[nH]c5ccccc45)n3)C2)cc1 (stereo not given)
Population Apoptotic (%) [1]: 46%
Population Fragmented Nuclei (%) [1]: 8%
Population Healthy Nuclei (%) [1]: 55%
Population Hoechst High Intensity Objects (%) [1]: 30%
Population Membrane Permeable-Phenotype (%) [1]: 0%
Population Mitochondria Different-Phenotype (%) [1]: 87%
Population Mitotic Cells (%) [1]: 53%
Population Normal (%) [1]: 69%
Population Pyknosed Nuclei (%) [1]: 35%
Population Tubulin-Different-Phenotype (%) [1]: 69%
Total Cell Count [1]: 227
Population Apoptotic (%) [2]: 63%
Population Fragmented Nuclei (%) [2]: 6%
Population Healthy Nuclei (%) [2]: 64%
Population Hoechst High Intensity Objects (%) [2]: 23%
Population Mitochondria Different-Phenotype (%) [2]: 89%
Population Mitotic Cells (%) [2]: 36%
Population Normal (%) [2]: 76%
Population Pyknosed Nuclei (%) [2]: 29%
Population Tubulin-Different-Phenotype (%) [2]: 70%
Total Cell Count [2]: 231
Population Apoptotic (%) [3]: 62%
Population Fragmented Nuclei (%) [3]: 12%
Population Healthy Nuclei (%) [3]: 57%
Population Hoechst High Intensity Objects (%) [3]: 35%
Population Membrane Permeable-Phenotype (%) [3]: 0%
Population Mitochondria Different-Phenotype (%) [3]: 95%
Population Mitotic Cells (%) [3]: 37%
Population Normal (%) [3]: 64%
Population Pyknosed Nuclei (%) [3]: 30%
Population Tubulin-Different-Phenotype (%) [3]: 79%
Total Cell Count [3]: 269
Population Apoptotic (%) [4]: 77%
Population Fragmented Nuclei (%) [4]: 7%
Population Healthy Nuclei (%) [4]: 64%
Population Hoechst High Intensity Objects (%) [4]: 29%
Population Mitotic Cells (%) [4]: 22%
Population Normal (%) [4]: 70%
Population Pyknosed Nuclei (%) [4]: 28%
Population Tubulin-Different-Phenotype (%) [4]: 81%
Total Cell Count [4]: 181
Population Apoptotic (%) [5]: 72%
Population Fragmented Nuclei (%) [5]: 15%
Population Healthy Nuclei (%) [5]: 62%
Population Hoechst High Intensity Objects (%) [5]: 27%
Population Membrane Permeable-Phenotype (%) [5]: 0%
Population Mitochondria Different-Phenotype (%) [5]: 85%
Population Mitotic Cells (%) [5]: 27%
Population Normal (%) [5]: 72%
Population Pyknosed Nuclei (%) [5]: 22%
Population Tubulin-Different-Phenotype (%) [5]: 74%
Total Cell Count [5]: 222
Population Apoptotic (%) [6]: 74%
Population Fragmented Nuclei (%) [6]: 9%
Population Healthy Nuclei (%) [6]: 67%
Population Hoechst High Intensity Objects (%) [6]: 26%
Population Mitochondria Different-Phenotype (%) [6]: 89%
Population Mitotic Cells (%) [6]: 25%
Population Normal (%) [6]: 73%
Population Pyknosed Nuclei (%) [6]: 23%
Population Tubulin-Different-Phenotype (%) [6]: 70%
Total Cell Count [6]: 207
Population Apoptotic (%) [7]: 74%
Population Fragmented Nuclei (%) [7]: 19%
Population Healthy Nuclei (%) [7]: 55%
Population Hoechst High Intensity Objects (%) [7]: 49%
Population Membrane Permeable-Phenotype (%) [7]: 0%
Population Mitochondria Different-Phenotype (%) [7]: 96%
Population Mitotic Cells (%) [7]: 25%
Population Normal (%) [7]: 50%
Population Pyknosed Nuclei (%) [7]: 24%
Population Tubulin-Different-Phenotype (%) [7]: 52%
Total Cell Count [7]: 314
Population Apoptotic (%) [8]: 88%
Population Fragmented Nuclei (%) [8]: 10%
Population Healthy Nuclei (%) [8]: 68%
Population Hoechst High Intensity Objects (%) [8]: 34%
Population Mitochondria Different-Phenotype (%) [8]: 98%
Population Mitotic Cells (%) [8]: 11%
Population Normal (%) [8]: 65%
Population Pyknosed Nuclei (%) [8]: 20%
Population Tubulin-Different-Phenotype (%) [8]: 77%
Total Cell Count [8]: 197
Population Apoptotic (%) [9]: 67%
Population Fragmented Nuclei (%) [9]: 16%
Population Healthy Nuclei (%) [9]: 59%
Population Hoechst High Intensity Objects (%) [9]: 30%
Population Membrane Permeable-Phenotype (%) [9]: 0%
Population Mitochondria Different-Phenotype (%) [9]: 79%
Population Mitotic Cells (%) [9]: 32%
Population Normal (%) [9]: 69%
Population Pyknosed Nuclei (%) [9]: 23%
Population Tubulin-Different-Phenotype (%) [9]: 71%
Total Cell Count [9]: 239
Population Apoptotic (%) [10]: 81%
Population Fragmented Nuclei (%) [10]: 6%
Population Healthy Nuclei (%) [10]: 65%
Population Hoechst High Intensity Objects (%) [10]: 26%
Population Mitochondria Different-Phenotype (%) [10]: 95%
Population Mitotic Cells (%) [10]: 18%
Population Normal (%) [10]: 73%
Population Pyknosed Nuclei (%) [10]: 27%
Population Tubulin-Different-Phenotype (%) [10]: 74%
Total Cell Count [10]: 184
Population Apoptotic (%) [11]: 55%
Population Fragmented Nuclei (%) [11]: 62%
Population Healthy Nuclei (%) [11]: 14%
Population Hoechst High Intensity Objects (%) [11]: 67%
Population Membrane Permeable-Phenotype (%) [11]: 0%
Population Mitochondria Different-Phenotype (%) [11]: 100%
Population Mitotic Cells (%) [11]: 44%
Population Normal (%) [11]: 32%
Population Pyknosed Nuclei (%) [11]: 23%
Population Tubulin-Different-Phenotype (%) [11]: 23%
Total Cell Count [11]: 361
Population Apoptotic (%) [12]: 80%
Population Fragmented Nuclei (%) [12]: 47%
Population Healthy Nuclei (%) [12]: 30%
Population Hoechst High Intensity Objects (%) [12]: 58%
Population Mitochondria Different-Phenotype (%) [12]: 94%
Population Mitotic Cells (%) [12]: 20%
Population Normal (%) [12]: 41%
Population Pyknosed Nuclei (%) [12]: 21%
Population Tubulin-Different-Phenotype (%) [12]: 57%
Total Cell Count [12]: 277
